Measurements reported in ChEMBL document CHEMBL1795289, “5-alk(en)ylresorcinols as the major active components in wheat bran inhibit human colon cancer cell growth” (Bioorg Med Chem, 2011).
Converted amounts (≈) assume the structure as drawn.

How the values were obtained:
Format in all cases: functional, cell-based
HT-29 = test: Growth inhibition of human HT-29 cells after 48 hrs by MTT assay; details: HT-29, 48 h
Method in brief: (§1)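 Cells seeded at 5000/well and left 24 h at 37 °C to attach. Samples in DMSO diluted into McCoy's 5A with 10% FBS, penicillin/streptomycin, amphotericin B and glutamine at 5, 10, 25, 37 and 50 µg/mL, 48 h, 37 °C. MTT 2.41 mmol/L for 3 h, formazan dissolved in DMSO, absorbance 595 nm. Reported as % cell growth, n = 8; IC50 by curve fitting.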

HCT-116 = test: Growth inhibition of human HCT116 cells after 48 hrs by MTT assay; details: HCT-116, 48 h; method in brief: as §1
HeLa = test: Growth inhibition of human HeLa cells
FM3A = test: Growth inhibition of mouse FM3A cells
BT-20 = test: Growth inhibition of human BT20 cells

| SMILES | IC50 (HT-29) [µg/mL] | IC50 (HCT-116) [µg/mL] | IC50 (HeLa) [µg/mL] | IC50 (FM3A) [nM] | IC50 (BT-20) [µg/mL] |
| --- | --- | --- | --- | --- | --- |
| CCCC/C=C\CCCCCCCCCCCc1cc(O)cc(O)c1 | 35.6 (≈ 103 µM) | 20 (≈ 57.8 µM) |  |  |  |
| CCCCCCCCCCCCCCCCCCCc1cc(O)cc(O)c1 | > 50 | 36.2 (≈ 96.1 µM) |  |  |  |
| CCCC/C=C\CCCCCCCCCCCCCc1cc(O)cc(O)c1 |  | 17.6 (≈ 47.1 µM) |  |  |  |
| CCCCCC/C=C\CCCCCCCCCCCc1cc(O)cc(O)c1 | 30.4 (≈ 81.2 µM) | 11.6 (≈ 30.9 µM) |  |  |  |
| CCCCC/C=C\C/C=C\CCCCCCCCCc1cc(O)cc(O)c1 | 48.3 (≈ 130 µM) | 27.1 (≈ 72.6 µM) |  |  |  |
| CC/C=C\C/C=C\C/C=C\CCCCCCCCCc1cc(O)cc(O)c1 | 39.5 (≈ 107 µM) | 20 (≈ 54.1 µM) |  |  |  |
| CCCCCCCCCCCCCCCCCCCCCc1cc(O)cc(O)c1 | > 50 | > 50 |  |  |  |
| CCCC/C=C\CCCCCCCCCCCCCCCc1cc(O)cc(O)c1 | 46.9 (≈ 116 µM) | 22.3 (≈ 55.3 µM) |  |  |  |
| CCCCCCCCCCCCCCCCCCCC(=O)Cc1cc(O)cc(O)c1 |  | 16.6 (≈ 39.7 µM) |  |  |  |
| CCCCCCCCCCCCCCCCCCCCCCCc1cc(O)cc(O)c1 | > 50 | > 50 |  |  |  |
| CCCCCCCCCCCCCCCCCCCCCC(=O)Cc1cc(O)cc(O)c1 |  | > 50 |  |  |  |
| CCCCCCCCCCCCCCCCCCCCCCCCCc1cc(O)cc(O)c1 | > 50 | > 50 |  |  |  |
| CCCCCCCCCCCCCCCCCc1cc(O)cc(O)c1 | 31.1 (≈ 89.4 µM) | 18.9 (≈ 54.3 µM) |  |  |  |
| CCCCCCCCCCCCCCCc1cc(O)cc(O)c1 [CARDOL] |  |  | 4.02 (≈ 12.5 µM) | 2800 | 6.25 (≈ 19.5 µM) |
